Experimental data: ChEMBL document CHEMBL4619807, “Exploration of Alternative Scaffolds for P2Y14 Receptor Antagonists Containing a Biaryl Core” (J Med Chem, 2020)
≈ marks a conversion by molar mass, not a printed value. Calls of active or inactive are those of the source. The calls are words filed in the database; no cut-off is given here.

How the values were obtained:
[1] = biological target: 5-hydroxytryptamine receptor 1D (Homo sapiens, UniProt P28221); assay: Binding affinity to 5HT1D receptor (unknown origin)
Sequence of 5-hydroxytryptamine receptor 1D (P28221 whole entry): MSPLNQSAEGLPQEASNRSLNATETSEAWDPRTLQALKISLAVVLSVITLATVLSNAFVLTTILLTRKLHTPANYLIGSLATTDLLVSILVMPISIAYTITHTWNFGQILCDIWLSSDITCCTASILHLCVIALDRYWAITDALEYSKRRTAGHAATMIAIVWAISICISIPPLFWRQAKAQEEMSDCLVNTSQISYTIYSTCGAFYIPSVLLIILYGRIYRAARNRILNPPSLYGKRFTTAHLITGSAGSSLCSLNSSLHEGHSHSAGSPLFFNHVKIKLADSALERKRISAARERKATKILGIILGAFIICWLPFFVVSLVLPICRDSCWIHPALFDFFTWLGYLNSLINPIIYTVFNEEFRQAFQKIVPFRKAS

[2] = Unbound fraction in mouse plasma; format: ADME, cell-free
Summary of the method: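 Plasma protein binding measured at 10 μM compound in human and mouse plasma, expressed as percent unbound (mean ± SD). Verapamil and warfarin were positive controls.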

[3] = test system: Mus musculus; assay: Antiasthmatic activity in Aspergillus oryzae protease-mediated C57BL/6J mouse model of allergic asthma assessed as reduction in eosinophil infiltration in bronchoalveolar lavage fluid at 10 mg/kg, ip dosed 30 mins before OVA aerosol challenge and measured 2 days post-challenge by cell differential count assay; format: functional, organism-based
[4] = biological target: T1, Cannabinoid receptor 1 (Homo sapiens, UniProt P21554); assay: Agonist activity at CB1 receptor (unknown origin)
T1 sequence (P21554 whole entry): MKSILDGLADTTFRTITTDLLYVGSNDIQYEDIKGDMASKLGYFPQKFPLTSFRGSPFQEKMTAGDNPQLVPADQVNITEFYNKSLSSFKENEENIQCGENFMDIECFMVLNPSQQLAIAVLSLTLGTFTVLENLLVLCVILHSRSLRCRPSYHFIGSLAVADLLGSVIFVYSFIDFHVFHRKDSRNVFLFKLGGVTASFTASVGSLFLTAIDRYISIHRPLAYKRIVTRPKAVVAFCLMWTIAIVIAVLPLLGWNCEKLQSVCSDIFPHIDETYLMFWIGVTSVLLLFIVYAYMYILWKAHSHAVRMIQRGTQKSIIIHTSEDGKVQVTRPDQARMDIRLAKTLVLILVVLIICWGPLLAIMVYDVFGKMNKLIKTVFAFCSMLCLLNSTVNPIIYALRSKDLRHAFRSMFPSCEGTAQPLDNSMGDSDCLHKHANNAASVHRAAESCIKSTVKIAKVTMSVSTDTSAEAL
Summary of the method: (§1)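 Tested through the Psychoactive Drug Screening Program as functional agonist and antagonist at CB1 and CB2 cannabinoid receptors, with an upper test concentration of 10 μM.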

[5] = biological target: T1, Cannabinoid receptor 1; assay: Antagonist activity at CB1 receptor (unknown origin); summary of the method: as §1
[6] = biological target: T2, Cannabinoid receptor 2 (Homo sapiens, UniProt P34972); assay: Agonist activity at CB2 receptor (unknown origin); summary of the method: as §1
T2 sequence (P34972 whole entry): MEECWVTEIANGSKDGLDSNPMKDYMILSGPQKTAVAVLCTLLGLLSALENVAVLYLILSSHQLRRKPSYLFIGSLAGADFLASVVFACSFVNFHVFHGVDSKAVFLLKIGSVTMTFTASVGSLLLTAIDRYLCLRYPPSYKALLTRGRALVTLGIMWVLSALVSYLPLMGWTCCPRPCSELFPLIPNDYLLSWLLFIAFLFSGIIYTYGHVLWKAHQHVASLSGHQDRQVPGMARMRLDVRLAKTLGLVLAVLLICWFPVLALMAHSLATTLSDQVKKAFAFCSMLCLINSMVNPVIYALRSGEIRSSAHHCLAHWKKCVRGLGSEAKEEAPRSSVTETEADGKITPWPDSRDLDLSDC

[7] = biological target: T2, Cannabinoid receptor 2; assay: Antagonist activity at CB2 receptor (unknown origin); summary of the method: as §1
[8] = Aqueous solubility at pH 7.4 by pION method; format: physicochemical; details: buffer
Summary of the method: (§2)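 Equilibrium aqueous solubility measured by the pION method at pH 4.0 and at pH 7.4, in μg/mL; mean ± SD.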

[9] = Aqueous solubility at pH 4 by pION method; format: physicochemical; details: buffer; summary of the method: as §2
[10] = biological target: T3, P2Y purinoceptor 14 (Homo sapiens, UniProt Q15391); assay: Inhibition of MRS4174 binding to human P2Y14R expressed in CHO cells pre-incubated for 30 mins before MRS4174 addition and further incubated for 30 mins at pH 7.4 by flow cytomtery based competitive fluorescence assay; format: cell-based
T3 sequence (Q15391 whole entry): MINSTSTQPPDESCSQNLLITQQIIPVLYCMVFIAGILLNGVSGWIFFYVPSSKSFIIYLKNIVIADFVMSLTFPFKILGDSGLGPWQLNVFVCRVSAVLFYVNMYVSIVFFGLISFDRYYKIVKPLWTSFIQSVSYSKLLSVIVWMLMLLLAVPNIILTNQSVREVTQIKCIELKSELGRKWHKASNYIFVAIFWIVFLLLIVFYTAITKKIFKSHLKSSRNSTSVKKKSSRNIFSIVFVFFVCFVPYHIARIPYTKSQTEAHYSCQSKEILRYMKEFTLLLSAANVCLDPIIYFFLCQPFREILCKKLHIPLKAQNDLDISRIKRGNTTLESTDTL

[11] = biological target: T4, P2Y purinoceptor 14 (Mus musculus, UniProt Q9ESG6); assay: Inhibition of MRS4174 binding to mouse P2Y14R expressed in HEK293 cells pre-incubated for 30 mins before MRS4174 addition and further incubated for 30 mins by flow cytomtery based competitive fluorescence assay; format: cell-based
T4 sequence (Q9ESG6 whole entry): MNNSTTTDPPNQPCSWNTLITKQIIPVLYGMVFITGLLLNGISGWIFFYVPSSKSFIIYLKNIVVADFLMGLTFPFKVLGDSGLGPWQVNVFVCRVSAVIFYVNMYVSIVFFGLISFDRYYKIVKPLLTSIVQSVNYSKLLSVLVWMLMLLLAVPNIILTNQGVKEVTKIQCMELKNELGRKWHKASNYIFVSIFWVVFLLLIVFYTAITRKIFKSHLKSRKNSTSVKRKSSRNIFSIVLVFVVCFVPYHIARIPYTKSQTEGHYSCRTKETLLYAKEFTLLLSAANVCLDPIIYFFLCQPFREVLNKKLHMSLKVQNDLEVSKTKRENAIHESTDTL
Summary of the method: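 Competitive whole-cell binding in HEK293 cells stably expressing N-terminally HA-tagged mouse P2Y14R, grown in a 24-well plate to 80–90% confluency. Antagonist given at 1 nM–100 μM in serum-containing EMEM for 30 min at 37 °C, then tracer added at 20 nM final for 30 min.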

[12] = species: Homo sapiens; assay: Selectivity index, ratio of IC50 for inhibition of MRS4174 binding to human P2Y14R expressed in CHO cells to IC50 for inhibition of MRS4174 binding to mouse P2Y14R expressed in […] cells; format: cell-based
Summary of the method: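 Ratio of human to mouse IC50 from fluorescent-tracer binding. Human P2Y14R was in CHO cells in a 96-well format. Mouse P2Y14R was in HEK293 cells, with 30 min antagonist pre-incubation and then 20 nM tracer for 30 min at 37 °C. Both read by flow cytometry.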

[13] = Binding affinity to 5HT6 receptor (unknown origin); set-up: species or system Homo sapiens
[14] = biological target: Delta-type opioid receptor (Homo sapiens, UniProt P41143); assay: Binding affinity to DOR (unknown origin)
Sequence of Delta-type opioid receptor (P41143 whole entry): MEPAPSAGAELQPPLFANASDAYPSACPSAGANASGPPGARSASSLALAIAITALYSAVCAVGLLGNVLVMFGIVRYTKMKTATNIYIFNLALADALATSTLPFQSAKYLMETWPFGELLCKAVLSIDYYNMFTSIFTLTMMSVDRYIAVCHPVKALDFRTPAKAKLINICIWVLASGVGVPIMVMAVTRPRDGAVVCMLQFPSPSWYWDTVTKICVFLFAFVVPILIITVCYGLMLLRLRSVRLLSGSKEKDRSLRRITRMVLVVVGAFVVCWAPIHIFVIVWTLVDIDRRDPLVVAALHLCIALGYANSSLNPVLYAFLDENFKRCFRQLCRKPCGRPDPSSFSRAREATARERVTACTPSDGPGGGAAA

[15] = Binding affinity to sigma 2 receptor (unknown origin); set-up: species or system Homo sapiens
[16] = biological target: Sigma non-opioid intracellular receptor 1 (Homo sapiens, UniProt Q99720); assay: Binding affinity to sigma 1 receptor (unknown origin)
Sequence of Sigma non-opioid intracellular receptor 1 (Q99720 whole entry): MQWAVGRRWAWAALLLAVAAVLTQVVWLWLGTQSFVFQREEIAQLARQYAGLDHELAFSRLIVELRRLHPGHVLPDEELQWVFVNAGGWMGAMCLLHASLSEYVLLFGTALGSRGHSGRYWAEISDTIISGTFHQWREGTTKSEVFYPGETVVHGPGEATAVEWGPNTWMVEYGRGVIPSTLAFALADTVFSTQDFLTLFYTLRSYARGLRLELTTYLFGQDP

## NCCCNC(=O)c1ccc(-c2cc(C(=O)O)cc(-n3cc(-c4ccc(C(F)(F)F)cc4)nn3)c2)s1
[1]
  Ki: 4.34 µM
[2]
  Fu: 0.83%
[3]
  Activity: Active

## C#CCCCCN1CCC(c2ccc(-c3cc(C(=O)O)cc4cc(-c5ccc(C(F)(F)F)cc5)ccc34)cc2)CC1
[3]
  Activity: Active

## O=C(O)c1cc(-c2ccc(C3CCNCC3)cc2)c2ccc(-c3ccc(C(F)(F)F)cc3)cc2c1 [PPTN]
[4]
  EC50: > 10 µM
[5]
  EC50: > 10 µM
[6]
  EC50: > 10 µM
[7]
  EC50: > 10 µM
[8]
  solubility: 0.36 µg/mL (≈ 0.757 µM)
[9]
  solubility: 1.1 µg/mL (≈ 2.31 µM)
[3]
  Activity: Active

## O=C(O)c1[nH]c(-c2ccc(C3=CCNCC3)cc2)cc1-n1cc(-c2ccc(C(F)(F)F)cc2)nn1
[10]
  IC50: > 100 µM

## NC(=O)c1ccc(-c2cc(C(=O)O)cc(-n3cc(-c4ccc(C(F)(F)F)cc4)nn3)c2)cc1
[11]
  IC50: 0.902 µM
[12]
  Ratio IC50: 3.4
[13]
  Ki: 6.89 µM

## NC(=O)c1cc(-c2ccc(C3CCNCC3)cc2)cc(-n2cc(-c3ccc(C(F)(F)F)cc3)nn2)c1
[10]
  IC50: > 100 µM

## NC(=O)c1ccc(-c2cc(C(=O)O)cc(-c3cn(-c4ccc(C(F)(F)F)cc4)nn3)c2)cc1
[14]
  Ki: 2.48 µM
[15]
  Ki: 2.91 µM
[16]
  Ki: 0.5 µM

## O=C(O)c1cc(-c2ccc(C34CCNCC3C4(F)F)cc2)cc(-n2cc(-c3ccc(C(F)(F)F)cc3)nn2)c1 (stereo not given)
[10]
  IC50: 0.639 µM
